Measured values as given in ChEMBL document CHEMBL2046370, “Beta-carboline alkaloids derived from the ascidian Synoicum sp” (Bioorg Med Chem, 2012).
In brackets after ≈: the same amount, converted by molar mass.

Columns and labels:
Isocitrate lyase = Isocitrate lyase (Candida albicans, UniProt Q9P8Q7); experiment: Inhibition of Candida albicans recombinant ICL assessed as formation of glyoxylate phenylhydrazone by spectrophotometry
In short: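 Recombinant enzyme assayed spectrophotometrically with isocitrate and phenylhydrazine present. Absorbance at 324 nm was monitored for glyoxylate phenylhydrazone formation, and IC50 was determined.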

Aspergillus fumigatus = experiment: Antifungal activity against Aspergillus fumigatus HIC 6094 after 48 to 72 hrs; assay type: functional
Trichophyton rubrum = experiment: Antifungal activity against Trichophyton rubrum IFO 9185 after 48 to 72 hrs; assay type: functional
[1] = tested on: Trichophyton mentagrophytes; experiment: Antifungal activity against Trichophyton mentagrophytes IFO 40996 after 48 to 72 hrs; assay type: functional
Candida albicans = experiment: Antifungal activity against Candida albicans ATCC 10231 after 48 to 72 hrs; assay type: functional
Staphylococcus aureus = experiment: Antibacterial activity against Staphylococcus aureus ATCC 6538p after 24 hrs; assay type: functional
Bacillus subtilis = experiment: Antibacterial activity against Bacillus subtilis ATCC 6633 after 24 hrs; assay type: functional; conditions: ATCC 6633, 24 h
Micrococcus luteus = experiment: Antibacterial activity against Micrococcus luteus IFC 12708 after 24 hrs; assay type: functional; conditions: IFC 12708, 24 h
Salmonella typhimurium = experiment: Antibacterial activity against Salmonella typhimurium ATCC 14028 after 24 hrs; assay type: functional, Salmonella enterica subsp. enterica serovar Typhimurium; conditions: Salmonella enterica, ATCC 14028, 24 h
Proteus vulgaris = experiment: Antibacterial activity against Proteus vulgaris ATCC 3851 after 24 hrs; assay type: functional; conditions: ATCC 3851, 24 h
Escherichia coli = experiment: Antibacterial activity against Escherichia coli ATCC 35270 after 24 hrs; assay type: functional; conditions: ATCC 35270, 24 h
A549 = experiment: Cytotoxicity against human A549 cells by MTT assay; assay type: functional; conditions: read-out: LC50 (the source's name)
Sortase A = molecular target: T1, Sortase A (Staphylococcus aureus, UniProt Q9S446); experiment: Inhibition of Staphylococcus aureus ATCC 6538p recombinant SrtA; design: species or system ATCC 6538p r
T1 sequence (Q9S446 whole entry): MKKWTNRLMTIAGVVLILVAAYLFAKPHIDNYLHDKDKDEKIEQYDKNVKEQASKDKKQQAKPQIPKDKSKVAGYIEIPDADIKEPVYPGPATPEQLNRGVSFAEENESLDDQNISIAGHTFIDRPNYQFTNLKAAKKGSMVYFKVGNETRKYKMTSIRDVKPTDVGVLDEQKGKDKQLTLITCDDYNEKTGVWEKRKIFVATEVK

[2] = Inhibition of porcine cerebral cortex Na+/K+ ATPase assessed as formation of fluorescent 3-O-methylfluorescein from 3-O-methylfluorescein phosphate by fluorometry; assay type: tissue-based, Sus scrofa

Isocitrate lyase, sequence (Q9P8Q7 whole entry): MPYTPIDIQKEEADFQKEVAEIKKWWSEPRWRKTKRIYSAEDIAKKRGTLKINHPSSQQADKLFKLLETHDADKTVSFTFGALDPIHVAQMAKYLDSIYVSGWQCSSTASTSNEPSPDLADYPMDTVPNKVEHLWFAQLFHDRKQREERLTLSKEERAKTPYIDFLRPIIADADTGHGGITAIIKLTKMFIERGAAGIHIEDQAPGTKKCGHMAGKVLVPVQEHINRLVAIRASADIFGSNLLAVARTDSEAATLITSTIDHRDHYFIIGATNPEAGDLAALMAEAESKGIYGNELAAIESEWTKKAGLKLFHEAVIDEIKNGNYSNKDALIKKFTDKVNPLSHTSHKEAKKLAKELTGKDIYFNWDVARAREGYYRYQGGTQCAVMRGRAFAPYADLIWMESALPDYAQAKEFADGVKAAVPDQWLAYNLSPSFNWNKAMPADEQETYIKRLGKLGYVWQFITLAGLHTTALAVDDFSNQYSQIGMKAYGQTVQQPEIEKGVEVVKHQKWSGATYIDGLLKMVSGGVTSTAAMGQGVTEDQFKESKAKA

Structure (SMILES) | IC50 (Isocitrate lyase) | MIC (Aspergillus fumigatus) | MIC (Trichophyton rubrum) | MIC [1] | MIC (Candida albicans) | MIC (Staphylococcus aureus) | MIC (Bacillus subtilis) | MIC (Micrococcus luteus) | MIC (Salmonella typhimurium) | MIC (Proteus vulgaris) | MIC (Escherichia coli) | CC50 (A549) | IC50 (Sortase A) | IC50 [2]
O=C(O)CC[N+](=O)[O-] | 38.6 µM |  |  |  |  |  |  |  |  |  |  |  |  | 
C[C@@H]1[C@H](O)[C@@H](C)/C=C/C=C/C=C/C=C/C=C/C=C/C=C/[C@H](O[C@@H]2O[C@H](C)[C@@H](O)[C@H](N)[C@@H]2O)C[C@@H]2O[C@](O)(C[C@@H](O)C[C@@H](O)[C@H](O)CC[C@@H](O)C[C@@H](O)CC(=O)O[C@H]1C)C[C@H](O)[C@H]2C(=O)O [AMPHOTERICIN B] |  | 0.78 mg/L (≈ 0.844 µM) | 0.78 mg/L (≈ 0.844 µM) | 0.39 mg/L (≈ 0.422 µM) | 0.39 mg/L (≈ 0.422 µM) |  |  |  |  |  |  |  |  | 
CC1(C)S[C@@H]2[C@H](NC(=O)[C@H](N)c3ccccc3)C(=O)N2[C@H]1C(=O)O [AMPICILLIN] |  |  |  |  |  | 0.39 mg/L (≈ 1.12 µM) | 0.78 mg/L (≈ 2.23 µM) | 0.39 mg/L (≈ 1.12 µM) | 0.78 mg/L (≈ 2.23 µM) | 0.39 mg/L (≈ 1.12 µM) | 6.25 mg/L (≈ 17.9 µM) |  |  | 
COc1cccc2c1C(=O)c1c(O)c3c(c(O)c1C2=O)C[C@@](O)(C(=O)CO)C[C@@H]3O[C@H]1C[C@H](N)[C@H](O)[C@H](C)O1 [DOXORUBICIN] |  |  |  |  |  |  |  |  |  |  |  | 3.3 µM |  | 
O=C(c1ccc(O)cc1)c1nccc2c1[nH]c1ccccc12 [EUDISTOMIN Y1] | 48.2 µM | 50 mg/L (≈ 173 µM) | 50 mg/L (≈ 173 µM) | 100 mg/L (≈ 347 µM) | 50 mg/L (≈ 173 µM) | > 100 mg/L | > 100 mg/L | > 100 mg/L | > 100 mg/L | > 100 mg/L | > 100 mg/L | 59 µM | > 347 µM | 
O=C(c1ccc(O)cc1)c1nccc2c1[nH]c1ccc(Br)cc12 [EUDISTOMIN Y2] | 50.2 µM | > 100 mg/L | > 100 mg/L | > 100 mg/L | 6.25 mg/L (≈ 17 µM) | 50 mg/L (≈ 136 µM) | 25 mg/L (≈ 68.1 µM) | 25 mg/L (≈ 68.1 µM) | 50 mg/L (≈ 136 µM) | 25 mg/L (≈ 68.1 µM) | > 100 mg/L | 65.6 µM | > 272 µM | 209 µM
O=C(c1ccc(O)c(Br)c1)c1nccc2c1[nH]c1ccccc12 [EUDISTOMIN Y3] | > 272 µM | > 100 mg/L | > 100 mg/L | > 100 mg/L | > 100 mg/L | 12.5 mg/L (≈ 34 µM) | 12.5 mg/L (≈ 34 µM) | 12.5 mg/L (≈ 34 µM) | 6.25 mg/L (≈ 17 µM) | 6.25 mg/L (≈ 17 µM) | 100 mg/L (≈ 272 µM) | 253 µM | > 272 µM | 22.5 µM
O=C(c1ccc(O)c(Br)c1)c1nccc2c1[nH]c1ccc(Br)cc12 [EUDISTOMIN Y4] |  | > 100 mg/L | > 100 mg/L | > 100 mg/L | > 100 mg/L | 3.12 mg/L (≈ 7.01 µM) | 0.78 mg/L (≈ 1.75 µM) | 1.56 mg/L (≈ 3.5 µM) | 0.39 mg/L (≈ 0.874 µM) | 0.39 mg/L (≈ 0.874 µM) | 50 mg/L (≈ 112 µM) | 48.4 µM | 163 µM | 7.5 µM
O=C(c1cc(Br)c(O)c(Br)c1)c1nccc2c1[nH]c1ccccc12 [EUDISTOMIN Y5] |  | > 100 mg/L | > 100 mg/L | > 100 mg/L | > 100 mg/L | 6.25 mg/L (≈ 14 µM) | 3.12 mg/L (≈ 7.01 µM) | 3.12 mg/L (≈ 7.01 µM) | 0.78 mg/L (≈ 1.75 µM) | 1.56 mg/L (≈ 3.5 µM) | 100 mg/L (≈ 224 µM) | 85.4 µM | 146 µM | 19.8 µM
